A selection: hits, their analogues and other compounds. The true share with any hit is near 4%.
H9c2 protect = modulators protecting cardiomyocytes from myocardial damage | AID 588492 | 0.63% of 360,000 active | protection from H2O2 cell death, % at 20 µM | H9c2 cardiomyocytes, H2O2 injury protection, ATPLite, 2 h;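 active = compounds giving at least 50% protection of heart cells from peroxide-induced death in the single-dose screen, raw or plate-pattern-corrected value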;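 also: 0% = DMSO wells with peroxide and 100% = DMSO wells without peroxide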
FAS-TE inh = blocks the thioesterase domain of human fatty acid synthase | recombinant FAS-TE, OMFH fluorogenic substrate, fluorescence endpoint | inhibition, % at 15 µM | 0.67% of 360,000 active;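 active = compounds whose normalised, plate-corrected inhibition of enzyme fluorescence in the single-dose primary screen is 50% or more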;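 also: 0% = DMSO with enzyme and 100% = substrate without enzyme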
NR3A LBD binder = NR3A (human) ligand-binding domain modulation | NR3A LBD differential scanning fluorimetry, Tm shift; 0% = protein alone, 100% = glycine-bound protein | Tm shift relative to glycine control, % at 25 µM | 2.5% of 340,000 active | AID 1259313;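 active = melting temperature shift of at least 10% of the positive control shift, at one fixed dose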
Arrestin-AP2 inh = inhibitors of human beta-arrestin and AP2 interaction. inhibition, % at 10 µM. AID 504490. FITC-arrestin peptide / GST-AP2 beads, flow cytometry; AP2 beta2 appendage carries R879A mutation. 0.31% of 340,000 active;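 active = inhibition above a set limit, near 3 SD of compounds lacking own fluorescence, cut at about 54% in these data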;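 also: plate controls were DMSO wells for no effect and 5 µM unlabelled arrestin peptide for full effect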
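Material – AP2 appendage R879A on GSH beads · Buffer or medium – PBS with 0.05% Tween 20 and 0.1% BSA · Probe or stimulus – fluorescein-tagged arrestin peptide at 50 nM final · Incubation – compound with beads 12 min RT, then probe 1 h RT · Detection – high-throughput flow cytometry of beads, ex 488, em 535 nm · Evaluation – percent response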
SENP1 inh = blocks the human SENP1 SUMO protease catalytic domain. Q9P0U3. recombinant SENP1 catalytic domain, CyPet-SUMO1-YPet FRET cleavage. inhibition, % at 10 µM. 0.21% of 360,000 active. AID 624204;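 active = inhibition at least 30% at 10 µM, raw YFP signal under a set limit, fluorescence ratio 0.5 to 1.5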;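 also: 0% = enzyme with DMSO and 100% = no enzyme wells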
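Material – human SENP1 catalytic domain · Input – SENP1 enzyme, 20 pM final · Compound dosing – single concentration of 10 µM compound, 0.5% DMSO final · Timing – enzyme reaction for 50 min at room temperature, dark · Measured by – FRET fluorescence in CFP and YFP emission channels · Control set – no-enzyme wells low, DMSO-plus-enzyme wells high control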
iPSC survival up = hiPSC single-cell survival enhancement; ATPlite luminescence; 100% = ROCK inhibitor wells, 0% = DMSO; survival enhancement, % at 20 µM; 0.044% of 360,000 active; AID 602274; in the data active = survival enhancement above about 18%;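 also: cells exposed to compounds for 16 hours before the ATP read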
An asterisk follows results filed as active; . = no result given.

SMILES	H9c2 protect	FAS-TE inh	NR3A LBD binder	Arrestin-AP2 inh	SENP1 inh	iPSC survival up
O=C(Nc1ccc(Oc2ccc3c(c2)C(=O)N(c2ccc(O)cc2)C3=O)cc1)c1cccs1	-3	-1	16*	30	3	2
CC(=O)Nc1ccc(NC(=O)C(C)OC(=O)CN(C)S(=O)(=O)c2ccc(Cl)cc2)cc1 (configuration not stated)	18	-2	15*	4	1	-3
CN(CC(=O)Nc1cc(S(=O)(=O)N2CCCC2)ccc1Cl)Cc1nc2ccccc2c(=O)[nH]1	0	0	0	1	-1	0
CCCOc1ccc(C(=O)NNC(=S)NC(=O)c2cc(-c3ccccc3)nc3ccccc23)cc1	4	13	18*	-4	-4	4
O=C(COC(=O)c1ccco1)Nc1ccccc1[N+](=O)[O-]	4	-3	-2	3	2	-1
Oc1ccc(C2CNCc3sccc32)cc1O (configuration not stated)	54*	-4	-1	5	1	4
O=C(N/N=C/c1ccncc1)c1cc(C2CC2)nc2ccccc12	0	-4	-2	-5	0	-1
COCCn1c(SCC(=O)N(C)C2CCS(=O)(=O)C2)nc2ccccc2c1=O (configuration not stated)	5	-1	0	2	0	1
O=C(Nc1ccc(Cl)cc1)c1ccc2ncsc2c1	2	2	24*	9	-9	-1
O=C(/C=C/c1ccc(Br)cc1)c1ccc(NC(=O)c2ccco2)cc1	-1	1	24*	-7	0	-2
CCCCN(C(=O)C1CCCO1)c1c(N)n(CCC)c(=O)[nH]c1=O (configuration not stated)	-1	-7	-2	-16	-2	-2
Cc1cccc(C)c1NC(=O)COC(=O)c1cc(-c2cccnc2)nc2ccccc12	11	-8	-6	6	1	-1
O=S(=O)(N=C1C=CC(=NS(=O)(=O)c2ccccc2)c2ccccc21)c1ccccc1	-23	6	.	.	60*	-3
COc1ccc(CC(=O)Nc2ccc(S(=O)(=O)N3CCOCC3)cc2)cc1	6	-3	1	0	-2	-3
COc1cc2c(cc1NC(=O)c1cccnc1)oc1ccccc12	22	9	20*	7	-3	5
COc1ccccc1NS(=O)(=O)c1ccc(C(=O)N2CCCCCCC2)cc1	-7	4	-1	21	2	0
CCCc1cc(=O)oc2cc(C)cc(OCC(=O)NCCCN3CCCC3=O)c12	12	-3	0	-10	-1	0
COCCCn1c(C)nc2c(c1=O)c1nc3ccccc3nc1n2CCc1ccccc1	58*	8	1	0	-78	-4
Nc1[nH]c(C(=O)c2ccccc2)c(-c2ccc(Cl)cc2Cl)c1C(=O)NCCc1c[nH]c2ccccc12	.	10	.	.	-6	0
O=C(NCCc1c[nH]c2ccccc12)c1ccc(Cl)cc1	-9	5	29*	2	1	0
Cc1cccc(C)c1NC(=O)C(c1ccccc1)N1CCC(Cc2ccccc2)CC1 (configuration not stated)	-7	22	.	.	2	-1
Cc1ccc(S(=O)(=O)N(CC(=O)Nc2ccc(Cl)c([N+](=O)[O-])c2)C2CCCCC2)cc1	-11	43	11*	5	-8	2
O=C(/C=C/c1cccs1)NC(=S)Nc1ccc(S(=O)(=O)Nc2ccccc2C(F)(F)F)cc1	-10	47	27*	31	-1	0
Cn1cc(C(=O)c2ccc(Cl)cc2Cl)cc1C(=O)N/N=C(\N)COc1ccc(Cl)cc1Cl	86*	48	-1	2	2	-1
N#C/C(=C/c1cccs1)c1nc2ccccc2[nH]1	-4	-2	15*	-12	-59	-1
SMILES	H9c2 protect	FAS-TE inh	NR3A LBD binder	Arrestin-AP2 inh	SENP1 inh	iPSC survival up
CCOC(=O)C(Cc1ccc(NC(=O)/C(=C/c2ccc(OC(C)=O)cc2)NC(C)=O)cc1)N1C(=O)c2ccccc2C1=O (configuration not stated)	59*	2	1	-11	-1	-1
O=C(Nn1c(O)c(C=C2N=c3ccccc3=N2)sc1=S)c1ccccc1	10	-6	23*	34	-13	4
CC(=O)c1sc(N/N=C\c2ccc(Br)cc2)nc1C	-1	20	16*	-7	-23	-1
CCOC(=O)C1CCCN(C(=O)c2oc3ccccc3c2C)CC1 (configuration not stated)	-2	3	.	.	1	8
O=C(Nc1ccc(F)cc1)c1cccnc1NCCc1ccccc1	0	29	5	5	2	0
N#CCCSc1ccccc1NC(=O)c1cc(=O)c2ccccc2o1	52*	4	3	35	1	0
O=C1NC(NS(=O)(=O)c2ccccc2)(C(F)(F)F)C(=O)N1c1ccc(F)cc1 (configuration not stated)	-6	-3	16*	5	2	2
CCOc1ccc(S(=O)(=O)N2CCCC2)cc1	-2	-4	13*	0	1	0
COc1cccc(C(=O)c2ccccc2NC(C)=O)c1	4	-2	.	.	-2	0
COC(=O)COc1ccc2c(-c3ccc(OC)cc3)cc(=O)oc2c1	2	-1	0	-1	-4	-2
O=C(CCc1nc2ccccc2c(=O)[nH]1)NNC(=O)COc1cccc(F)c1	96*	-6	1	-10	0	2
Cc1[nH]n(-c2ccccc2)c(=O)c1C=Nc1ccc(S(=O)(=O)N=C(N)N)cc1	-8	-2	0	32	3	1
CCOC(=O)c1ccc(-c2ccc(C3Nc4ccccc4C(=O)N3O)o2)cc1 (configuration not stated)	59*	-24	-5	32	-37	0
COc1ccccc1Cn1c(/C=C/c2ccccc2)nc2ccccc21	-25	29	11*	-2	3	-3
Cc1cc(F)ccc1-c1cc(C(=O)NCc2ccco2)[nH]n1	-2	-4	.	.	1	0
CC(/C=C/c1ccccc1)=N/NC(=O)c1cc([N+](=O)[O-])cc([N+](=O)[O-])c1	65*	-2	10	26	2	4
CC(=O)N(O)c1ccc(C=Cc2ccccc2)cc1	-4	3	.	.	-9	0
Cc1nc(Cl)cc(N/N=C/c2ccc(O)cc2O)n1	30	1	19*	12	15	-1
CCC(=O)N(C)C[C@H]1Oc2ncc(C#Cc3cccnc3)cc2C(=O)N([C@@H](C)CO)C[C@@H]1C	-1	-4	.	.	-2	3
N#Cc1cccc(NC(=O)c2cc(C3CCCCN3C(=O)c3ccccn3)on2)c1 (configuration not stated)	4	-10	.	.	0	-2
O=C1NC[C@@H](CCCCN2C[C@H](Cc3ccccc3)N(Cc3ccccc3)C(=O)C2=O)N(CCc2ccccc2)C1=O	.	0	.	.	-2	1
Cc1nnc2ccc(-c3cccc(NC(=O)c4ccc(Cl)nc4)c3)nn12	63*	-4	-1	3	2	-1
CC(CNC(=S)Nc1cc(F)cc(F)c1)CSc1ccc(Cl)cc1 (configuration not stated)	-15	29	10*	-2	2	0
COc1ccc(C=CC(=O)c2ccc3cc(OC)c(OC)cc3c2)cc1OC	53*	4	.	.	-32	-2
